From ChEMBL document CHEMBL4808228, “Synthesis of novel 1,2,4-trioxanes and antimalarial evaluation against multidrug-resistant Plasmodium yoelii nigeriensis” (2021)

Legend:
Assay type in all cases: functional
[1] = test system: Plasmodium yoelii; experiment: Antimalarial activity against multidrug-resistant Plasmodium yoelii infected in Swiss mouse assessed as inhibition of parasitemia at 48 mg/kg, im for 4 days measured on day 4 relative to control; conditions: 96 h, time 4 day
Procedure, shortened: (§1)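 In this im regimen, mice (Swiss, 25 ± 1 g; n = 5 per dose) received 1 X 10⁶ parasitized RBC on day 0 and were treated on days 0–3 in two divided daily doses. Parasitaemia on day 4 was read from thin blood smears, and suppression = [(C−T)/C] × 100 relative to the control group. Full suppression meant none seen in 50 oil immersion fields.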

[2] = test system: Plasmodium yoelii; experiment: Antimalarial activity against multidrug-resistant Plasmodium yoelii infected in Swiss mouse assessed as animal survival at 48 mg/kg, po for 4 days and measured for 28 days; conditions: 672 h, time 28 day
Procedure, shortened: (§2)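 Swiss mice (25 ± 1 g) were inoculated with 1 X 10⁶ parasitized RBC on day 0. Groups of five were dosed orally on days 0–3 in two divided daily doses, in groundnut oil, 0.1 ml per dose. Thin blood smears were read on days 4–28, and mice without patent infection by day 28 counted as cured. β-Arteether was the positive control.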

[3] = test system: Plasmodium yoelii; experiment: Antimalarial activity against multidrug-resistant Plasmodium yoelii infected in Swiss mouse assessed as inhibition of parasitemia at 48 mg/kg, po for 4 days measured on day 4 relative to control; conditions: 96 h, time 4 day
Procedure, shortened: (§3)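 Swiss mice (25 ± 1 g), five per dose, were infected with 1 X 10⁶ parasitized RBC on day 0. Dosing was oral on days 0–3, twice daily, in groundnut oil (0.1 ml per dose). Day-4 thin-smear parasitaemia gave % suppression = [(C−T)/C] × 100 versus the control group. 100% meant no parasites in 50 oil immersion fields.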

[4] = test system: Plasmodium yoelii; experiment: Antimalarial activity against multidrug-resistant Plasmodium yoelii infected in Swiss mouse assessed as animal survival at 48 mg/kg, im for 4 days and measured for 28 days; conditions: 672 h, time 28 day
Procedure, shortened: (§4)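 Intramuscular dosing of groups of five Swiss mice (25 ± 1 g) infected on day 0 with 1 X 10⁶ parasitized RBC, on days 0–3 in two divided daily doses. Parasitaemia came from thin blood smears over days 4–28. Animals without patent infection till day 28 were recorded as cured. The strain is resistant to chloroquine, mefloquine and halofantrine.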

[5] = test system: Plasmodium yoelii; experiment: Antimalarial activity against multidrug-resistant Plasmodium yoelii infected in Swiss mouse assessed as animal survival at 96 mg/kg, po for 4 days and measured for 28 days; conditions: 672 h, time 28 day; procedure, shortened: as §2
[6] = test system: Plasmodium yoelii; experiment: Antimalarial activity against multidrug-resistant Plasmodium yoelii infected in Swiss mouse assessed as inhibition of parasitemia at 96 mg/kg, po for 4 days measured on day 4 relative to control; conditions: 96 h, time 4 day; procedure, shortened: as §3
[7] = test system: Plasmodium yoelii; experiment: Antimalarial activity against multidrug-resistant Plasmodium yoelii infected in Swiss mouse assessed as inhibition of parasitemia at 96 mg/kg, im for 4 days measured on day 4 relative to control; conditions: 96 h, time 4 day; procedure, shortened: as §1
[8] = test system: Plasmodium yoelii; experiment: Antimalarial activity against multidrug-resistant Plasmodium yoelii infected in Swiss mouse assessed as animal survival at 96 mg/kg, im for 4 days and measured for 28 days; conditions: 672 h, time 28 day; procedure, shortened: as §4
[9] = test system: Plasmodium yoelii; experiment: Antimalarial activity against multidrug-resistant Plasmodium yoelii infected in Swiss mouse assessed as animal survival at 24 mg/kg, po for 4 days and measured for 28 days; conditions: 672 h, time 28 day; procedure, shortened: as §2
[10] = test system: Plasmodium yoelii; experiment: Antimalarial activity against multidrug-resistant Plasmodium yoelii infected in Swiss mouse assessed as inhibition of parasitemia at 24 mg/kg, po for 4 days measured on day 4 relative to control; conditions: 96 h, time 4 day; procedure, shortened: as §3
[11] = test system: Plasmodium yoelii; experiment: Antimalarial activity against multidrug-resistant Plasmodium yoelii infected in Swiss mouse assessed as inhibition of parasitemia at 48 mg/kg, im for 4 days measured on day 4 relative to po dosed artemisinin; conditions: time 4 day
[12] = test system: Plasmodium yoelii; experiment: Antimalarial activity against multidrug-resistant Plasmodium yoelii infected in Swiss mouse assessed as inhibition of parasitemia at 24 mg/kg, im for 4 days measured on day 4 relative to control; conditions: 96 h, time 4 day; procedure, shortened: as §1
[13] = test system: Plasmodium yoelii; experiment: Antimalarial activity against multidrug-resistant Plasmodium yoelii infected in Swiss mouse assessed as inhibition of parasitemia at 48 mg/kg, po for 4 days measured on day 4 relative to po dosed artemisinin; conditions: time 4 day
[14] = test system: Plasmodium yoelii; experiment: Antimalarial activity against multidrug-resistant Plasmodium yoelii infected in Swiss mouse assessed as animal survival at 24 mg/kg, im for 4 days and measured for 28 days; conditions: 672 h, time 28 day; procedure, shortened: as §4

## C=C(c1ccc(Oc2ccc3ccc(OCCO)cc3c2)cc1)C1COC2(OO1)C1CC3CC(C1)CC2C3 (centres undefined)
[1]
  inhibition in vivo at 48 mg/kg: 51.4%
[2]
  survival at 48 mg/kg: 0%
[3]
  inhibition in vivo at 48 mg/kg: 83.2%
[4]
  survival at 48 mg/kg: 0%

## C=C(c1ccc(Oc2cccc3c(OCCO)cccc23)cc1)C1COC2(CCCCC2)OO1 (centres undefined)
[1]
  inhibition in vivo at 48 mg/kg: 46.2%
[2]
  survival at 48 mg/kg: 0%
[3]
  inhibition in vivo at 48 mg/kg: 38.2%
[4]
  survival at 48 mg/kg: 0%

## C=C(c1ccc(Oc2ccc3ccc(OCCOC(=O)CCC(=O)O)cc3c2)cc1)C1COC2(OO1)C1CC3CC(C1)CC2C3 (centres undefined)
[1]
  inhibition in vivo at 48 mg/kg: 58.8%
[2]
  survival at 48 mg/kg: 0%
[3]
  inhibition in vivo at 48 mg/kg: 77.4%
[4]
  survival at 48 mg/kg: 0%

## C=C(c1ccc(Oc2ccc3ccc(OCCO)cc3c2)cc1)C1COC2(CCCCC2)OO1 (centres undefined)
[1]
  inhibition in vivo at 48 mg/kg: 71.6%
[2]
  survival at 48 mg/kg: 0%
[3]
  inhibition in vivo at 48 mg/kg: 83.5%
[4]
  survival at 48 mg/kg: 0%

## C=C(c1ccc(Oc2ccc(OCCOC(=O)CCC(=O)O)cc2)cc1)C1COC2(CCCC2)OO1 (centres undefined)
[5]
  survival at 96 mg/kg: 0%
[6]
  inhibition in vivo at 96 mg/kg: 44.3%
[7]
  inhibition in vivo at 96 mg/kg: 77.8%
[8]
  survival at 96 mg/kg: 0%

## C=C(c1ccc(Oc2ccc3ccc(OCCOC(=O)CCC(=O)O)cc3c2)cc1)C1COC2(CCCC2)OO1 (centres undefined)
[9]
  survival at 24 mg/kg: 0%
[1]
  inhibition in vivo at 48 mg/kg: 100%
[10]
  inhibition in vivo at 24 mg/kg: 100%
[11]
  fold change (FC): 2
[12]
  inhibition in vivo at 24 mg/kg: 100%
[2]
  survival at 48 mg/kg: 100%
[3]
  inhibition in vivo at 48 mg/kg: 100%
[13]
  fold change (FC): 2
[4]
  survival at 48 mg/kg: 100%
[14]
  survival at 24 mg/kg: 80%

## C=C(c1ccc(Oc2ccc(OCCOC(=O)CCC(=O)O)cc2)cc1)C1COC2(OO1)C1CC3CC(C1)CC2C3 (centres undefined)
[5]
  survival at 96 mg/kg: 0%
[6]
  inhibition in vivo at 96 mg/kg: 35.6%
[7]
  inhibition in vivo at 96 mg/kg: 100%
[8]
  survival at 96 mg/kg: 40%

## C=C(c1ccc(Oc2ccc3ccc(OCCO)cc3c2)cc1)C1COC2(CCCC2)OO1 (centres undefined)
[1]
  inhibition in vivo at 48 mg/kg: 100%
[2]
  survival at 48 mg/kg: 80%
[3]
  inhibition in vivo at 48 mg/kg: 100%
[4]
  survival at 48 mg/kg: 80%

## C[C@@H]1CC[C@H]2[C@@H](C)C(=O)O[C@@H]3O[C@@]4(C)CC[C@@H]1[C@]32OO4 [ARTEMISININ]
[1]
  inhibition in vivo at 48 mg/kg: 100%
[6]
  inhibition in vivo at 96 mg/kg: 100%
[12]
  inhibition in vivo at 24 mg/kg: 100%
[4]
  survival at 48 mg/kg: 100%
[14]
  survival at 24 mg/kg: 80%

## C=C(c1ccc(Oc2cccc3c(OCCOC(=O)CCC(=O)O)cccc23)cc1)C1COC2(OO1)C1CC3CC(C1)CC2C3 (centres undefined)
[1]
  inhibition in vivo at 48 mg/kg: 42.2%
[2]
  survival at 48 mg/kg: 0%
[3]
  inhibition in vivo at 48 mg/kg: 27.5%
[4]
  survival at 48 mg/kg: 0%

## C=C(c1ccc(Oc2cccc3c(OCCOC(=O)CCC(=O)O)cccc23)cc1)C1COC2(CCCCC2)OO1 (centres undefined)
[1]
  inhibition in vivo at 48 mg/kg: 26.6%
[2]
  survival at 48 mg/kg: 0%
[3]
  inhibition in vivo at 48 mg/kg: 49.8%
[4]
  survival at 48 mg/kg: 0%

## C=C(c1ccc(Oc2ccc(OCCOC(=O)CCC(=O)O)cc2)cc1)C1COC2(CCCCC2)OO1 (centres undefined)
[5]
  survival at 96 mg/kg: 0%
[6]
  inhibition in vivo at 96 mg/kg: 10%
[7]
  inhibition in vivo at 96 mg/kg: 28.4%
[8]
  survival at 96 mg/kg: 0%

## C=C(c1ccc(Oc2ccc3ccc(OCCOC(=O)CCC(=O)O)cc3c2)cc1)C1COC2(CCCCC2)OO1 (centres undefined)
[1]
  inhibition in vivo at 48 mg/kg: 100%
[3]
  inhibition in vivo at 48 mg/kg: 100%
[4]
  survival at 48 mg/kg: 60%

## C=C(c1ccc(Oc2cccc3c(OCCO)cccc23)cc1)C1COC2(OO1)C1CC3CC(C1)CC2C3 (centres undefined)
[1]
  inhibition in vivo at 48 mg/kg: 46.2%
[2]
  survival at 48 mg/kg: 40%
[3]
  inhibition in vivo at 48 mg/kg: 100%
[4]
  survival at 48 mg/kg: 0%

## C=C(c1ccc(Oc2ccc(OCCO)cc2)cc1)C1COC2(CCCCC2)OO1 (centres undefined)
[5]
  survival at 96 mg/kg: 0%
[6]
  inhibition in vivo at 96 mg/kg: 45.4%
[7]
  inhibition in vivo at 96 mg/kg: 72.4%
[8]
  survival at 96 mg/kg: 0%

## C=C(c1ccc(Oc2cccc3c(OCCOC(=O)CCC(=O)O)cccc23)cc1)C1COC2(CCCC2)OO1 (centres undefined)
[1]
  inhibition in vivo at 48 mg/kg: 28.3%
[2]
  survival at 48 mg/kg: 0%
[3]
  inhibition in vivo at 48 mg/kg: 39.4%
[4]
  survival at 48 mg/kg: 0%

## C=C(c1ccc(Oc2ccc(OCCO)cc2)cc1)C1COC2(CCCC2)OO1 (centres undefined)
[5]
  survival at 96 mg/kg: 0%
[6]
  inhibition in vivo at 96 mg/kg: 38.4%
[7]
  inhibition in vivo at 96 mg/kg: 85.2%
[8]
  survival at 96 mg/kg: 0%

## C=C(c1ccc(Oc2ccc(OCCO)cc2)cc1)C1COC2(OO1)C1CC3CC(C1)CC2C3 (centres undefined)
[5]
  survival at 96 mg/kg: 100%
[6]
  inhibition in vivo at 96 mg/kg: 100%
[2]
  survival at 48 mg/kg: 0%
[7]
  inhibition in vivo at 96 mg/kg: 100%
[3]
  inhibition in vivo at 48 mg/kg: 85.5%
[8]
  survival at 96 mg/kg: 0%

## C=C(c1ccc(Oc2cccc3c(OCCO)cccc23)cc1)C1COC2(CCCC2)OO1 (centres undefined)
[1]
  inhibition in vivo at 48 mg/kg: 46.2%
[2]
  survival at 48 mg/kg: 0%
[3]
  inhibition in vivo at 48 mg/kg: 44.1%
[4]
  survival at 48 mg/kg: 0%
